System: MS2 coat protein
Assay: apparent Kd, MS2 coat protein; higher = weaker binding; RNA-MaP array; FMN 200 µM where present
Summary of the method: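 The titrant was SNAP-549-labelled MS2 coat protein, run from 0.7 or 1.5 nM in doubling steps to 3 µM. It was applied to designs transcribed by stalled E. coli RNA polymerase on Illumina sequencing-chip clusters, without ligand first and then with constant ligand, in 100 mM Tris-HCl pH 7.5, 80 mM KCl, 4 mM MgCl2, BSA, DTT, yeast tRNA and Tween-20. The apparent Kd is the median of filtered per-cluster binding-curve fits, with green signal normalised to red-channel RNA signal and control-cluster median Fmax.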

[1] = designed as: OFF switch for flavin mononucleotide, no ligand
[2] = ligand present: flavin mononucleotide, designed as: OFF switch for flavin mononucleotide
[3] = designed as: ON switch for flavin mononucleotide, no ligand
[4] = ligand present: flavin mononucleotide, designed as: ON switch for flavin mononucleotide

Row | Sequence | apparent Kd [1] [nM] | apparent Kd [2] [nM] | apparent Kd [3] [nM] | apparent Kd [4] [nM]
1 | GGUGGACAUGAGGAUCACCCAUGUGAGGAUAUCGGCUAUCUUCUCGCUGUCGGUUGCUCGAGAAGGCACAUUGU | 70.6 | 86.7 | – | –
2 | AGUGGUGGAGGAUAUACAUGAGGAUCACCCAUGUAAAUCACACAUGUGGUCAAAGCAUGUAGAAGGCCACUACA | 99.6 | 109 | – | –
3 | AUCCGGCGUGUAGGAUAUGGAAAAGAUUAGGAACCAGAAGGACAUGAGGAUCACCCAUGUACAUGUAAACAGUCAUCACCGGAA | 11.4 | 28.6 | – | –
4 | UCCUUAAACACAGGAUAUCCUGCCGUACAUGAGGAUCACCCAUGUCCGGUCGGAGAAGGGUGGCGAAGGUAUGUGCGAAUUAAG | – | – | 8.23 | 5.41
5 | AAGAGCGAUUCUCCCUUCCUACAUGAGGAUCACCCAUGUACGAGAAGGCGCCGUGUAUACCACGGUGAGGAUAUCGUACGUUAC | 5.23 | 10.3 | – | –
6 | UCUGCUCGAGGAUAUACAUGAGGAUCACCCAUGUAUCCCUGUAGCAUGGCCUCAGGAUGUAGAAGGCGACGCUA | 14.9 | 16.8 | – | –
7 | AAGAAGGACGCAGGAUAUCCAGGACCUCCCGCAGGAGAAGGGCGAAACAUGAGGAUCACCCAUACAUGAGGAUCACCCAUGUAA | 33 | 36.3 | – | –
8 | CCAUGCAUAGCGAUAUGAUCGAGAGAUCAUGUCGCUAAAUUUAGAAGGACAUGAGGAUCACCCAUGUAGGAUAUGGGAGCAUGG | – | – | 11.7 | 8.26
9 | AUGGUCAAGUGUGAGGAUAUCCAUGCUCCCACAUGAGGAUCACCCAUGUCUUAAAGGGCGUAAAGGGAGAAGGUACGAACGCCAC | – | – | 34.3 | 27.8
10 | GCUGUGGCAUGAGGAUAUGGUCACCUUUGGUGACCAGAAGGCAUGUCAAUAGACAUGAGGAUCACCCAUGUAGUUAACACAGCA | – | – | 561 | 42.4
11 | GUGUACAGAGGAUAUACAUAAGCAUGGAAACAUGCAACCUCACAUGAGGAUCACCCAUGUAGAAGGCUGUACAC | 161 | 65.3 | – | –
12 | GCAGCUUAUGCAGGAUAUCAGCACGUGUAGUGCUGAGAAGGGCACAUGAGGAUCACCCAUGUGAUCAAUUAAUAUAAAUGCUGC | 12.8 | 48.5 | – | –
13 | GCAGGGUAUGAGAAGGCAUAAUUUAUCUUACCACAUGUUUACAUGAGGAUCACCCAUGUUUCCUAUGAGGAUAUCAUACCGUGC | 12.4 | 9.98 | – | –
14 | AGAAUUGGUAGAUAAAAGGUCACACAGGAUAUACUCCCAACAUGAGGAUCACCCAUGUACUGGCGGUAGAAGGGUGGGAUCCUC | – | – | 33.6 | 8.52
15 | AGGUGAAAUGUAGGAUAUGGAAAUAAAUUUUAACCAGAAGGACAUGAGGAUCACCCAUGUGAUAGAGAGUUAUUUAUAACUCCA | 13.9 | 95.9 | – | –
16 | CGUAGGAUCCAGAAGGCAUGAACAUGAGGAUCACCCAUGUUAAAAUACAUGAGGAUAUGGAUCCUACGAAAAGUGCGAAAGCAC | – | – | 5.75 | 4.99
17 | AUCAGCUCAUCAGGAUAUACGUCACUGCGUCAGCAGUGUGGUAAGAUCACAUGAGGAUCACCCAUGUAGAAGGGACGAGCUGAU | 13.7 | 243 | – | –
18 | CGGCGGAAAGGAUAUGCAUUAAUAUCAAAAUGUGGGCCACGACAUGAGGAUCACCCAUGUAGAAGGUUCAGCCG | 16 | 14.3 | – | –
19 | AAAGUUCGAGGAUAUCUACUUAGCUACAUGAGGAUCACCCAUGUUAUCCUCCCGCUGGGAAGAGAAGGCGGUUAAA | 36.5 | 210 | – | –
20 | GUUAGACAUGAGGAUCACCCAUGUGAGGAUAUGAUGCGAAUAAAGAAUGAAGUAAGCAUCAGAAGGCACAUAUG | 267 | 381 | – | –
21 | GUUUGAUUGUAGAAGGUACUUAAUACUCAUGUUACAUGAGGAUCACCCAUGUUUCUACAUUAUUGUAAGGAUAUACAUAACUCA | – | – | 259 | 48.6
22 | GGGCAAAAGUAGAAGGGAUAUACGAAAAGUAUAUCAGGAUAUACAUGAGGAUCACCCAUGUUCUAAAAGUGAUAAUCCUCCCUA | 70 | 346 | – | –
23 | GUGCUGCAGCUGUGCACGAGACAUGAGGAUCACCCAUGUGACAGAAGGGACUUGUUAAAGGUAGGUCAGGAUAUGUCUUAAAAG | – | – | 107 | 37.3
24 | AAGUUUGUACGAGGAUAUCAGUUGUAUCUAAAUUCAACAUGAGGAUCACCCAUGUUGCAAUGGAGUGAGAAGGCGUGUGGGCAA | – | – | 31.3 | 22.8
25 | GUGUACAGAGGAUAUACUCGAAUCUAGCGAAGCUAGGUUUGACAUGAGGAUCACCCAUGUAGAAGGCUGUACAC | 14.6 | 18.9 | – | –
26 | AAUAAUGUGAAGGAUAUCACUAGCGAUAGCUAGUGAGAAGGUCACACAUGAGGAUCACCCAUGUGUUCCAAUAA | 43.2 | 172 | – | –
27 | UUUUAACAUGAGGAUCACCCAUGUGAGGAUAUCGAAAUUUAUAUUAAUAUUUAUAUUUCGAGAAGGCACAUUUU | 204 | 191 | – | –
28 | AAUAUGUCAUCAGGAUAUCGAGACCGGCGAGUACGAGAAGGGAUGACAUGAGGAUCACCCAUGUGAGACGCGUGAUUUGCAGGU | 105 | 304 | – | –

Row | Sequence | apparent Kd [1] [nM] | apparent Kd [2] [nM] | apparent Kd [3] [nM] | apparent Kd [4] [nM]
29 | AGCAACAUGAGGAUCACCCAUGUUGGUUCGAAAACGGACUCACAGGAUAUGCGGCGUAAUCGCUCGCAGAAGGGUGCGUCCUCA | – | – | 14.1 | 25.6
30 | GAUCGUUCUGUUAGGAUAUGCUUUGGGCUUCCGCAGUAGAAGGAACAUGAGGAUCACCCAUGUCCGAUGCCGUC | 25.6 | 28.1 | – | –
31 | GGUAGAAACAUUAACAUGAGGAUCACCCAUGUCAAAAGAAAUGAGGAUAUCGUAUACAAUGUAUAUGAGAAGGCAUGGUCUACC | – | – | 7.78 | 5.77
32 | AAGUCGAGCGUGAGGAUAUCGUUCGAACGACAGAACGAGAAGGCACAUGAGGAUCACCCAUGUGAUUAAGUUCA | 15.8 | 18.6 | – | –
33 | AGAUGACAAAGUCAUCUCUGACGGACAUGAGGAUCACCCAUGUAGGAUAUGCUACUCAAAGAGUAGCAGAAGGACAUGUGUCUU | 33.5 | 173 | – | –
34 | UGAGGACAUGAGGAUCACCCAUGUAAGGAUAUGCGGAGAGUUUGGAGAGGUUGAGGAGGCAGAAGGUACGGGAU | 155 | 79.1 | – | –
35 | AUUAAUUAAUUAAUACAUGAGGAUCACCCAUGUAAUAAGAUCUAGGAUAUCAGCUCGAAUAGAGCUGAGAAGGAGAUCACAUGU | – | – | 43.4 | 35.3
36 | AUGGAUACCACAGGAUAUACCUGGAAUAUCCAGGUAGAAGGGUGGUCCAUCCUAUGUAAAUACAUGAGGAUCACCCAUGUGUCC | – | – | 256 | 244
37 | AAGUAGUGUGUGAGGAUAUUGGUGGAAUGACAUAUUAAGAAGGCACAUGAGGAUCACCCAUGUGGGUUGUCACG | 49.2 | 120 | – | –
38 | CAGGUAUAAGGAUAUACAUAGAUACAGACACAUGUUCAAGUACAUGAGGAUCACCCAUGUAGAAGGUAUAUAUG | 28.8 | 25.6 | – | –
39 | AGUUAGAUAGCGAUAUGAUCGAGAGAUCAUGUCGCUAAGUUUAGAAGGACAUGAGGAUCACCCAUGUAGGAUAUGGGAGUAGAA | – | – | 149 | 53.9
40 | GGCGAGUGAGGAUAUCUGAUGUCUAACUUCGGUUAGACAUCAGAGAAGGCACAUGAGGAUCACCCAUGUCCGCC | 19.3 | 17.1 | – | –
41 | CAGCCCUGAGGAUAUCCACCCUCGUACAUGAGGAUCACCCAUGUUUCCCUCUGGGCUUUCGGAGAAGGCAGGUAUC | 78.6 | 77.3 | – | –
42 | CUUUUAUAAUAGAAGGUAGACUUUAAGUGGAUCACCCAUGUGUAGGUACUAAGGAUAUGUAGUUACAUGAGGAUCACCCAUGUU | – | – | 172 | 143
43 | AGUCGGAGCAGAGGAUAUAUACAUGAGGAUCACCCAUGUGACUGACUACGCUGGAAACAGCAUGUAUAGAAGGCUGCUCCGACA | 448 | 882 | – | –
44 | GUGGUCAGACAUGAGGAUCACCCAUGUGGAAUAAAUAAGGGACAGGAUAUUCAAUAUAGGAUAUAGAAGAAGGGUUGGUUGGUG | – | – | 96.1 | 125
45 | GUAUCGUGAGGAUAUCCAAUAUAUGACAUGAGGAUCACCCAUGUUUCCACUCGUACCUCCGGAGAAGGCACAGUUU | 32.2 | 27.9 | – | –
46 | GCCGUAAGUGUGAGGAUAUACCUAUGGAUACAUAGGUAGAAGGCACAUGAGGAUCACCCAUGUCCUUAAUCGGC | 247 | 267 | – | –
47 | UCUCGUUUCGCAGGAUAUGCUGGUCGGUAAUAUACCGGCCACAUGAGGAUCACCCAUGUGCCACAGCAGAAGGGUGACACUAGA | – | – | 634 | 65.7
48 | CCUCCCUGAGGAUAUCCACCCUCAUACAUGAGGAUCACCCAUGUUCAACCCUGGGUUCCCGGAGAAGGCAGUUUUC | 97.2 | 102 | – | –
49 | UUGUUAUGUGUAGGAUAUGCAUAUUAUUAUUAUGCAGAAGGACAUGAGGAUCACCCAUGUGUAUUGUUAUUAUAUAUUAUAUAU | 22.8 | 30.5 | – | –
50 | GUAGUAUAAAGUUCAUAAUAUAGGAUAGAAGGUGAAAAUUUGACAUGAGGAUCACCCAUGUAAUUCAAGGAUAUGUAGUUACUC | – | – | 128 | 96.5
51 | CUGUUAUAGAUCCAGAAUUACAACAUGAGGAUCACCCAUGUGCAGGAUAUCGGGUUGAUAGGCGCCGAGAAGGGUAUAGUCACG | 60.2 | 61.6 | – | –
52 | UUUUACAUAGGAUAUAGUUUCUUUUACAUGAGGAUCACCCAUGUUUCUCUUCUCUCUCUUCUAGAAGGAUGUUUCU | 34.8 | 31.4 | – | –
53 | GGACAUUUACAGAAGGGCAAAUUUUUUAUUGAAUAUUUAGUUCUGUUUUGCAGGAUAUGUUUUACAUGAGGAUCACCCAUGUCC | – | – | 79.9 | 30.6
54 | CUAUUGAUAACAGGAUAUAUGAGUCCUACAUGAGGAUCACCCAUGUAGGUGAUCAGCCGUGAUUAGUAGAAGGGUUAUCAAUAG | – | – | 12.7 | 6.63
55 | CCUGAGUCAGGAUAUUGUACCGGCCUGAAGCCAGGCCGGCCCAAGAAGGGACAUGAGGAUCACCCAUGUGAAAA | 35.9 | 73.9 | – | –
